In brackets after ≈: the same amount, converted by molar mass. Activity calls are given as the source filed them. The rule behind the calls is not given here.
Key:
Staphylococcus aureus [1] = test: Antimicrobial activity against wild-type Staphylococcus aureus CB190 by agar dilution method; type: functional
Outline: (§1)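 CLSI agar dilution MIC with cation-adjusted Mueller-Hinton (MHII) agar as the base medium.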

Staphylococcus aureus [2] = test: Antimicrobial activity against Staphylococcus aureus CB1882 harboring rpoB R484H mutant gene, L520 deficient gyrA gene and R236 duplicated parC gene; type: functional
Staphylococcus aureus [3] = test: Antimicrobial activity against rifampin-sensitive Staphylococcus aureus CB190 harboring rpoB A477V mutant gene by broth microdilution method; type: functional
Outline: (§2)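 CLSI broth microdilution MIC in cation-adjusted Mueller-Hinton (MHII) broth supplemented with 0.002% (vol/vol) polysorbate 80, included to limit compound loss to plastic surfaces.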

Staphylococcus aureus [4] = test: Activity at Staphylococcus aureus DNA topoisomerase 4 subunit ParC S80F mutant
Staphylococcus aureus [5] = test: Antimicrobial activity against Staphylococcus aureus CB370 harboring rpoB H481Y mutant gene by agar dilution method; type: functional; outline: as §1
Staphylococcus aureus [6] = test: Antimicrobial activity against Staphylococcus aureus CB809 harboring rpoB H481Y and parC S80F mutant genes by broth microdilution method
Staphylococcus aureus [7] = test: Antimicrobial activity against Staphylococcus aureus CB1880 harboring rpoB R484H mutant gene by agar dilution method; type: functional
Outline: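 CLSI agar dilution MIC on MHII base medium against stepwise-passage isolates; passage was in MHII broth without polysorbate 80, daily at 37°C.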

Staphylococcus aureus [8] = test: Antimicrobial activity against Staphylococcus aureus CB814 harboring gyrA […] and parc S80F mutant genes by broth microdilution method; type: functional; outline: as §2
Staphylococcus aureus [9] = test: Antimicrobial activity against Staphylococcus aureus CB1327 harboring rpoB H481Y and gyrA S84L mutant genes selected after 0.2 ug/ml drug exposure by broth microdilution method; type: functional
Outline: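 CLSI broth microdilution MIC in cation-adjusted Mueller-Hinton (MHII) broth with 0.002% (vol/vol) polysorbate 80. Single-step mutants were selected on agar […], purified by drug-free passage, their phenotype re-verified, and resistance loci sequenced.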

Staphylococcus aureus [10] = test: Inhibition of cell wall synthesis in rifamycin-resistant Staphylococcus aureus CB370 harboring rpoB H481Y mutant gene assessed as decrease in [2,3-3H]D-alanine incorporation at 0.5 ug/ml; type: functional, organism-based
Outline: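 Time-course radiolabel incorporation in S. aureus cultures with test agent. Precursors: [methyl-3H]thymidine (DNA), [5,6-3H]uridine (RNA), L-[3,4,5-3H]leucine (protein), [2,3-3H]D-alanine (cell wall). At each time point, incorporation with agent is expressed relative to the DMSO-treated control culture as percent incorporation. Time-zero incorporation is set to 100%.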

Compound CO[C@H]1/C=C/O[C@@]2(C)Oc3c(C)c(O)c4c(O)c(c(/C=N/N5CCC(N(C)C6([C@@H]7CCN(c8c(F)cn9c(=O)c(C(=O)O)cc(C%10CC%10)c9c8C)C7)CC6)CC5)c(O)c4c3C2=O)NC(=O)/C(C)=C\C=C\[C@H](C)[C@H](O)[C@@H](C)[C@@H](O)[C@@H](C)[C@H](OC(C)=O)[C@@H]1C has an MIC (Staphylococcus aureus [1]) of 0.008 µg/mL (≈ 0.00664 µM), a Time (Staphylococcus aureus [2]) of 45 min and an MIC (Staphylococcus aureus [3]) of 0.12 µg/mL (≈ 0.0996 µM). It also gave a CC50 (Staphylococcus aureus [4]) of 2.7 µM, an MIC (Staphylococcus aureus [5]) of 0.03 µg/mL (≈ 0.0249 µM) and an MIC (Staphylococcus aureus [6]) of 0.25 µg/mL (≈ 0.207 µM). For the same compound, the MIC (Staphylococcus aureus [7]) was 0.032 µg/mL (≈ 0.0265 µM), the MIC (Staphylococcus aureus [8]) was 0.015 µg/mL (≈ 0.0124 µM) and the MIC (Staphylococcus aureus [9]) was 0.5 µg/mL (≈ 0.415 µM). The Activity (Staphylococcus aureus [10]) was “Active”.

From ChEMBL document CHEMBL1275434, “In vitro evaluation of CBR-2092, a novel rifamycin-quinolone hybrid antibiotic: studies of the mode of action in Staphylococcus aureus” (Antimicrob Agents Chemother, 2008)
